The test system of experiment [1] is HepG2. The experiment can be described thus: Cell cycle arrest in human HepG2 cells assessed as accumulation at G1-phase at 6 uM after 48 hrs by propidium iodide staining based flow cytometry (reference value: 50.47%). Type of experiment: functional.
Experiment [2] has as its system HepG2. The experiment can be described thus: Cell cycle arrest in human HepG2 cells assessed as accumulation at G2-phase at 6 uM after 48 hrs by propidium iodide staining based flow cytometry (reference value: 19.04%). Type of experiment: functional. For orientation: Flow cytometry measures light scatter and fluorescence of single cells or particles in a stream.
For experiment [3], the system named is HepG2. The experiment can be described thus: Cell cycle arrest in human HepG2 cells assessed as accumulation at S-phase at 6 uM after 48 hrs by propidium iodide staining based flow cytometry (reference value: 30.49%). Type of experiment: functional.
Experiment [4] concerns HepG2. The experiment can be described thus: Cell cycle arrest in human HepG2 cells assessed as accumulation at G1-phase at 8 uM after 48 hrs by propidium iodide staining based flow cytometry (reference value: 50.47%). The class given is functional.
In experiment [5] the test system is HepG2. The experiment can be described thus: Cell cycle arrest in human HepG2 cells assessed as accumulation at G2-phase at 8 uM after 48 hrs by propidium iodide staining based flow cytometry (reference value: 19.04%). The class given is functional.
Experiment [6] has as its system HepG2. The experiment can be described thus: Cell cycle arrest in human HepG2 cells assessed as accumulation at G2-phase at 10 uM after 48 hrs by propidium iodide staining based flow cytometry (reference value: 19.04%). Type of experiment: functional.
Experiment [7] relates to HepG2. The experiment can be described thus: Cell cycle arrest in human HepG2 cells assessed as accumulation at G2/M phase after 48 hrs by propidium iodide staining based flow cytometry. Type of experiment: functional.
Experiment [8] has as its system HepG2. The experiment can be described thus: Downregulation of CDC25C protein expression in human HepG2 cells at 6 to 10 uM after 12 hrs by Western blot analysis. The class given is functional, cell-based.
Experiment [9] relates to HepG2. The experiment can be described thus: Upregulation of p53 protein expression in human HepG2 cells at 6 to 10 uM after 12 hrs by Western blot analysis. Type of experiment: functional, cell-based. An outline of the steps: (§1)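 HepG2 cell lysates after compound treatment analyzed by western blot for the target protein, compared with untreated negative control.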
For orientation: A western blot detects proteins with antibodies after separation by electrophoresis.

The test system of experiment [10] is Mus musculus. The experiment can be described thus: Upregulation of p53 protein expression in tumor tissues of Balb/c nude mouse xenografted with human NCI-H460 cells at 25 to 50 mg/kg, ip bid for 13 days measured on day 14 by Western blot analysis. The class given is functional, organism-based. In short, it runs like this:
(§2)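 Tumors from NCI-H460 xenografted BALB/c nude mice (25 or 50 mg/kg, vehicle 5% DMSO in saline) collected at day 14; protein levels in tumor tissue determined by western blot versus vehicle control.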
In general terms: A xenograft is tissue or cells of one species grown in another, often human tumour cells in immunodeficient mice.

Experiment [11] concerns HepG2. The experiment can be described thus: Induction of apoptosis in human HepG2 cells assessed as live cells at 8 uM after 24 hrs by Annexin V-FITC/ propidium iodide staining based flow cytometry (reference value: 91.31%). The class given is functional.
Experiment [12] concerns HepG2. The experiment can be described thus: Induction of apoptosis in human HepG2 cells assessed as early apoptotic cells at 8 uM after 24 hrs by Annexin V-FITC/ propidium iodide staining based flow cytometry (reference value: 6.5%). The class given is functional.
The subject of experiment [13] is HepG2. The experiment can be described thus: Induction of apoptosis in human HepG2 cells assessed as late apoptotic cells at 10 uM after 24 hrs by Annexin V-FITC/ propidium iodide staining based flow cytometry (reference value: 1.91%). Type of experiment: functional.
The test system of experiment [14] is HepG2. The experiment can be described thus: Induction of intracellular calcium level in human HepG2 cells at 6 to 10 uM after 24 hrs by Fluo3-AM staining based fluorescence microscopic method. Type of experiment: functional, cell-based.
Experiment [15] concerns HepG2. The experiment can be described thus: Induction of mitochondrial cytochrome-c release in to cytotol in human HepG2 cells at 6 to 10 uM after 12 hrs by Western blot analysis. Type of experiment: functional, cell-based.
Experiment [16] deals with HepG2. The experiment can be described thus: Upregulation of caspase-9 protein expression in human HepG2 cells at 6 to 10 uM after 12 hrs by Western blot analysis. The class given is functional, cell-based. An outline of the steps:
as §1

The subject of experiment [17] is HepG2. The experiment can be described thus: Upregulation of PARP protein expression in human HepG2 cells at 6 to 10 uM after 12 hrs by Western blot analysis. Type of experiment: functional, cell-based. In short, it runs like this:
as §1

Experiment [18] concerns Mus musculus. The experiment can be described thus: Upregulation of PARP protein expression in tumor tissues of Balb/c nude mouse xenografted with human NCI-H460 cells at 25 to 50 mg/kg, ip bid for 13 days measured on day 14 by Western blot analysis. Type of experiment: functional, organism-based. In short, it runs like this:
as §2

Experiment [19] deals with Mus musculus. The experiment can be described thus: Upregulation of APAF-1 protein expression in tumor tissues of Balb/c nude mouse xenografted with human NCI-H460 cells at 25 to 50 mg/kg, ip bid for 13 days measured on day 14 by Western blot analysis. The class given is functional, organism-based.
Experiment [20] relates to HepG2. The experiment can be described thus: Upregulation of p53 protein expression in human HepG2 cells at 8 uM after 12 hrs by Western blot analysis. The class given is functional, cell-based.
Experiment [21] concerns BEL-7404 tumor cell line. The experiment can be described thus: Antitumor activity against human Bel7404 cells xenografted in Balb/c nude mouse assessed as relative tumor volume increment rate at 25 mg/kg, ip bid for 20 days measured on day 21 post last dose relative to control. Type of experiment: functional.
In experiment [22] the test system is BEL-7404 tumor cell line. The experiment can be described thus: Antitumor activity against human Bel7404 cells xenografted in Balb/c nude mouse assessed as tumor growth inhibition at 25 mg/kg, ip bid for 20 days measured on day 21 post last dose relative to control. Type of experiment: functional. The settings on record: BEL-7404, ip, read-out: TGI.
In experiment [23] the test system is BEL-7404 tumor cell line. The experiment can be described thus: Antitumor activity against human Bel7404 cells xenografted in Balb/c nude mouse assessed as tumor growth inhibition at 50 mg/kg, ip bid for 20 days measured on day 21 post last dose relative to control. Type of experiment: functional. The settings on record: BEL-7404, ip, read-out: TGI.
In experiment [24] the test system is BEL-7404 tumor cell line. The experiment can be described thus: Cell cycle arrest in human Bel7404 cells assessed as accumulation at G1-phase at 9 uM after 48 hrs by propidium iodide staining based flow cytometry (reference value: 59.16%). Type of experiment: functional.
Experiment [25] deals with Mus musculus. The experiment can be described thus: Effect on caspase-3 protein expression in tumor tissues of Balb/c nude mouse xenografted with human Bel7404 cells at 25 to 50 mg/kg, ip bid for 20 days measured on day 21 by Western blot analysis. Type of experiment: functional, organism-based.
Experiment [26] relates to Mus musculus. The experiment can be described thus: Downregulation of APAF-1 protein expression in tumor tissues of Balb/c nude mouse xenografted with human Bel7404 cells at 25 to 50 mg/kg, ip bid for 20 days measured on day 21 by Western blot analysis. The class given is functional, organism-based.

Activity calls are given as the source filed them. The calls are words filed in the database; no cut-off is given here.

In the case of `O=c1[nH]c2ccccc2cc1-c1nc2cc(Cl)ccc2[nH]1`, the Activity in the experiment with HepG2 [1] stood at 41.52%; with HepG2 [2], 39%; with HepG2 [3], 29.48%; in the experiment with HepG2 [4], 31.1%; in the experiment on HepG2 [5], 39.71%; in the experiment with HepG2 [6], 49.1%. The Activity result in the experiment on HepG2 [7] is “Dose-dependent effect”; with HepG2 [11] it was 53.37%; in the experiment on HepG2 [12], 35.9%; in the experiment on HepG2 [13] it was 16.68%. Further, the outcome in the experiment on HepG2 [8], in the experiment with HepG2 [9], in the experiment on Mus musculus [10], with HepG2 [14], in the experiment on HepG2 [15] and in the experiment on HepG2 [16] was Active. Moreover, the result with HepG2 [17], in the experiment with Mus musculus [18], in the experiment on Mus musculus [19] and with HepG2 [20] was Active.

In general, T/C refers to the result in the treated group divided by that in the control group, in per cent. On to `O=c1[nH]c2cc3c(cc2cc1-c1nc2cc(Cl)ccc2[nH]1)OCO3`, for which, in the experiment with BEL-7404 tumor cell line [21], the T/C came out at 51.5%. The inhibition in vivo at 25 mg/kg in the experiment on BEL-7404 tumor cell line [22] was 41.2%. Further, the inhibition in vivo at 50 mg/kg with BEL-7404 tumor cell line [23] came to 44.9%. The Activity in the experiment with BEL-7404 tumor cell line [24] is listed as 45.76%. In addition, the outcome in the experiment with Mus musculus [25] was inactive. Moreover, the outcome with Mus musculus [26] was Active.

(Values after ChEMBL document CHEMBL4270594, “Design, synthesis and pharmacological evaluation of new 3-(1H-benzimidazol-2-yl)quinolin-2(1H)-one derivatives as potential antitumor agents” (Eur J Med Chem, 2018).)
